Data from ChEMBL document CHEMBL4196130, “3-(2-Carboxyethyl)indole-2-carboxylic Acid Derivatives: Structural Requirements and Properties of Potent Agonists of the Orphan G Protein-Coupled Receptor GPR17” (J Med Chem, 2018).
Blank lines part the entries; values can stand above or below the compound they belong to. Active and inactive are the calls of the source. No cut-off for these calls is given here.

Assays:
[1] = target: T1, Uracil nucleotide/cysteinyl leukotriene receptor (Homo sapiens, UniProt Q13304); assay: Agonist activity at human GPR17 expressed in human 1321N1 cells assessed as induction of calcium mobilization after 1 hr by Oregon Green BAPTA-1/AM dye-based fluorescence assay; assay type: functional, cell-based
T1 sequence (Q13304 whole entry): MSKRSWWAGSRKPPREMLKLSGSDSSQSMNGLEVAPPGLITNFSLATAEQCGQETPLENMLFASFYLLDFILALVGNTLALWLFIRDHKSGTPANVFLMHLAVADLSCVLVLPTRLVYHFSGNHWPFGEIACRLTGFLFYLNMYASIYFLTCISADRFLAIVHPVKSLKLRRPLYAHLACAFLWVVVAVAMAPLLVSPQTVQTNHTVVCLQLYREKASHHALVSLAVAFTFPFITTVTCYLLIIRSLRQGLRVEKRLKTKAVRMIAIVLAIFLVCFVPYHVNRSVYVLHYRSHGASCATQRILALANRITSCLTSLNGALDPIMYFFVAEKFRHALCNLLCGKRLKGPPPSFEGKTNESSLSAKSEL
In short: (§1)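 Stably transfected 1321N1 astrocytoma cells were trypsin/EDTA-harvested, held 45 min at 37°C, then loaded 1 h at 25°C in KRH buffer pH 7.4 with 3 µM Oregon Green BAPTA-1/AM and 1% Pluronic F127, washed, and plated at ~16,000 cells/well. Fluorescence was read at 520 nm for 30 s after compound injection. Efficacy was expressed relative to the maximum given by 10 µM MDL 29,951. EC50 came from concentration-response curves, run for compounds exceeding 50% stimulation at 10 µM. At least three independent experiments, each in duplicate.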

[2] = target: T1, Uracil nucleotide/cysteinyl leukotriene receptor; assay: Agonist activity at human GPR17 expressed in human 1321N1 cells assessed as induction of calcium mobilization after 1 hr by Oregon Green BAPTA-1/AM dye-based fluorescence assay relative to MDL 29,951; assay type: functional, cell-based; in short: as §1
[3] = target: Uracil nucleotide/cysteinyl leukotriene receptor (Rattus norvegicus, UniProt Q09QM4); assay: Agonist activity at rat GPR17 expressed in HEK293 cells assessed as induction of intracellular calcium mobilization by calcium 5-dye based assay; assay type: functional, cell-based
Chain of Uracil nucleotide/cysteinyl leukotriene receptor (Rattus norvegicus, UniProt Q09QM4) (Q09QM4 whole entry): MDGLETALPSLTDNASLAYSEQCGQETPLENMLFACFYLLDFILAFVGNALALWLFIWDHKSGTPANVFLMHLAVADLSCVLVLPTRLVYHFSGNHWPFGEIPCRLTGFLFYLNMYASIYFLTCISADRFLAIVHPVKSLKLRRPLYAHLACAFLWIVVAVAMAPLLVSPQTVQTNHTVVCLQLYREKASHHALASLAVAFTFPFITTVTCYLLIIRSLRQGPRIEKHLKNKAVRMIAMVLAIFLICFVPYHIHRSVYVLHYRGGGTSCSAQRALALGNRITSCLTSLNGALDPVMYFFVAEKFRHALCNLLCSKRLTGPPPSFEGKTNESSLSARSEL
In short: (§2)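 HEK293 cells expressing rat or mouse GPR17 were seeded at 60,000 cells/well on poly-D-lysine plates and loaded 40 min with Calcium 5 indicator dye. Calcium signals were read on a plate reader. EC50 was obtained by nonlinear regression of concentration-response data. Means ± SEM from 3 independent experiments.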

[4] = target: Uracil nucleotide/cysteinyl leukotriene receptor (Mus musculus, UniProt Q6NS65); assay: Agonist activity at mouse GPR17 expressed in HEK293 cells assessed as induction of intracellular calcium mobilization by calcium 5-dye based assay; assay type: functional, cell-based; in short: as §2
Chain of Uracil nucleotide/cysteinyl leukotriene receptor (Mus musculus, UniProt Q6NS65) (Q6NS65 whole entry): as the sequence (Q09QM4 whole entry) above, with D2N, T6A, A15S, S270A counted along it

[5] = target: Uracil nucleotide/cysteinyl leukotriene receptor (Rattus norvegicus) (UniProt Q09QM4); assay: Agonist activity at rat GPR17 expressed in HEK293 cells assessed as induction of intracellular calcium mobilization at 10 uM by calcium 5-dye based assay relative to MDL 29,951; assay type: functional, cell-based
Chain of Uracil nucleotide/cysteinyl leukotriene receptor (Rattus norvegicus) (Q09QM4 whole entry): as the sequence (Q09QM4 whole entry) above

[6] = target: Uracil nucleotide/cysteinyl leukotriene receptor (Mus musculus) (UniProt Q6NS65); assay: Agonist activity at mouse GPR17 expressed in HEK293 cells assessed as induction of intracellular calcium mobilization at 10 uM by calcium 5-dye based assay relative to MDL 29,951; assay type: functional, cell-based
Chain of Uracil nucleotide/cysteinyl leukotriene receptor (Mus musculus) (Q6NS65 whole entry): as the sequence (Q09QM4 whole entry) above, with D2N, T6A, A15S, S270A counted along it

[7] = target: P2Y purinoceptor 1 (Homo sapiens) (UniProt P47900); assay: Agonist activity at human P2Y1 receptor transfected in human 1321N1 cells assessed as induction of calcium mobilization after 30 mins in presence of ADP by fluo-4 dye based assay; assay type: functional, cell-based
Chain of P2Y purinoceptor 1 (Homo sapiens) (P47900 whole entry): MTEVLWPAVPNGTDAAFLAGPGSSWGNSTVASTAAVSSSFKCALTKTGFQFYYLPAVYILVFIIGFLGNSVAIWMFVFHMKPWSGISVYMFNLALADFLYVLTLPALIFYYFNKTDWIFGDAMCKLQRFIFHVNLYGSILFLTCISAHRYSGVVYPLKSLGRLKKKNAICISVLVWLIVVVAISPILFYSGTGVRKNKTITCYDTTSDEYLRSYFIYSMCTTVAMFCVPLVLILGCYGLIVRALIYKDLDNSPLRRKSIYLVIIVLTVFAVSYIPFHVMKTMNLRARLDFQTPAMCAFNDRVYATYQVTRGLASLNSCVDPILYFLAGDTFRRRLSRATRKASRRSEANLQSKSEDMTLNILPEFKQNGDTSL
In short: (§3)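 Calcium mobilization was measured in 1321N1 astrocytoma cells stably transfected with human P2Y1, P2Y2, P2Y4 or P2Y6 receptors, read on a Flexstation III microplate reader.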

P2Y purinoceptor 2 = P2Y purinoceptor 2 (Homo sapiens, UniProt P41231); assay: Agonist activity at human P2Y2 receptor transfected in human 1321N1 cells assessed as induction of calcium mobilization after 30 mins in presence of UTP by fluo-4 dye based assay; assay type: functional, cell-based; in short: as §3
Chain of P2Y purinoceptor 2 (P41231 whole entry): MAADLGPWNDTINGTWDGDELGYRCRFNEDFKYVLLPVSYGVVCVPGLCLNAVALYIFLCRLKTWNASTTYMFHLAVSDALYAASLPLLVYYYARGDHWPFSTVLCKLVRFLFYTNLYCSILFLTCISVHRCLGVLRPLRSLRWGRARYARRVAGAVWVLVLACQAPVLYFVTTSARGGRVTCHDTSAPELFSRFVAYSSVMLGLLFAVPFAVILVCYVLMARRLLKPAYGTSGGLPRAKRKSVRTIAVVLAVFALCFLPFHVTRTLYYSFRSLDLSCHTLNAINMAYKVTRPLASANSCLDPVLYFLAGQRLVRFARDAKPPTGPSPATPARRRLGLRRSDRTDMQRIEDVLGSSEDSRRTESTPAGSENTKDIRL

[8] = target: P2Y purinoceptor 4 (Homo sapiens) (UniProt P51582); assay: Agonist activity at human P2Y4 receptor transfected in human 1321N1 cells assessed as induction of calcium mobilization after 30 mins in presence of UTP by fluo-4 dye based assay; assay type: functional, cell-based; in short: as §3
Chain of P2Y purinoceptor 4 (Homo sapiens) (P51582 whole entry): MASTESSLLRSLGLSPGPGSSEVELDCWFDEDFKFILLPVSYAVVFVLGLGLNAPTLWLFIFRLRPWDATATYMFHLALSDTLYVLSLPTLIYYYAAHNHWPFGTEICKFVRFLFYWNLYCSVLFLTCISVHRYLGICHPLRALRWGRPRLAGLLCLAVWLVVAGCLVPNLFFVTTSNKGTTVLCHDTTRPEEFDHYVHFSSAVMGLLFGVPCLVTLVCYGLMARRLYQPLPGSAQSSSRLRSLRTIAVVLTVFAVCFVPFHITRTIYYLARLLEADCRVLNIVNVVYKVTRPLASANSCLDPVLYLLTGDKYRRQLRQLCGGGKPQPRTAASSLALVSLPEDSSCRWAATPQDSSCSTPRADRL

[9] = target: P2Y purinoceptor 6 (Homo sapiens) (UniProt Q15077); assay: Agonist activity at human P2Y6 receptor transfected in human 1321N1 cells assessed as induction of calcium mobilization after 30 mins in presence of UDP by fluo-4 dye based assay; assay type: functional, cell-based; in short: as §3
Chain of P2Y purinoceptor 6 (Homo sapiens) (Q15077 whole entry): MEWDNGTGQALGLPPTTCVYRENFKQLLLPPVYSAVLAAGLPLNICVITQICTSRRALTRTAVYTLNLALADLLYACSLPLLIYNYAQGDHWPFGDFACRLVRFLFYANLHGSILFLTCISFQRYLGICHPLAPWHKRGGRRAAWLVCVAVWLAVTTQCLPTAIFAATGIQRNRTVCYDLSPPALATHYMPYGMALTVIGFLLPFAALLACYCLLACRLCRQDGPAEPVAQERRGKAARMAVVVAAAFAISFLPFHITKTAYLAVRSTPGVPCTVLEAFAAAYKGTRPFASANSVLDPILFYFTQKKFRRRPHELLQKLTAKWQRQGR

[10] = target: P2Y purinoceptor 12 (Homo sapiens) (UniProt Q9H244); assay: Agonist activity at human P2Y12 receptor transfected in CHO cells assessed as induction of beta-arrestin translocation; assay type: functional, cell-based
Chain of P2Y purinoceptor 12 (Homo sapiens) (Q9H244 whole entry): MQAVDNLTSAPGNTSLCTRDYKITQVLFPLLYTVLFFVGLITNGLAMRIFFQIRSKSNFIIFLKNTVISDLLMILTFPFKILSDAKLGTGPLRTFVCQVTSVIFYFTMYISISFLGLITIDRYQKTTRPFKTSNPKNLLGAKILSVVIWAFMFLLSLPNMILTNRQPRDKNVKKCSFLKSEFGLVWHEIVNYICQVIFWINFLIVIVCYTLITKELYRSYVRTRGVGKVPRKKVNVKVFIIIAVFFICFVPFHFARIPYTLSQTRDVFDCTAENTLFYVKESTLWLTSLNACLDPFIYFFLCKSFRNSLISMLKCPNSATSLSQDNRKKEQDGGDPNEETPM
In short: (§4)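 β-Arrestin translocation assays were run in CHO cells stably transfected with human P2Y12 or P2Y14 receptors.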

[11] = target: T2, P2Y purinoceptor 14 (Homo sapiens) (UniProt Q15391); assay: Agonist activity at human P2Y14 receptor transfected in CHO cells assessed as induction of beta-arrestin translocation; assay type: functional, cell-based; in short: as §4
T2 sequence (whole entry): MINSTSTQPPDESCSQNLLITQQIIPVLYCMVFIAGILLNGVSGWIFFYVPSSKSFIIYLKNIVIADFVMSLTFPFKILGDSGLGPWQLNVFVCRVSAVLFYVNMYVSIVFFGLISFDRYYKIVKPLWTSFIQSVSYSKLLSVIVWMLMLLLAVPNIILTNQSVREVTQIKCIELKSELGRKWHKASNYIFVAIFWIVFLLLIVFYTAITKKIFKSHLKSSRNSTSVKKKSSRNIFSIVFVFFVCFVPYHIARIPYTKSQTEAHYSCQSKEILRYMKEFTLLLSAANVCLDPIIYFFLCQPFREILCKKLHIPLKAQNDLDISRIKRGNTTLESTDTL

Homo sapiens = species on record: Homo sapiens; assay: Selectivity ratio of EC50 for human P2Y2 receptor transfected in human 1321N1 cells to EC50 for human GPR17 expressed in human 1321N1 cells; assay type: cell-based
[12] = Selectivity ratio of EC50 for rat GPR17 expressed in HEK293 cells to EC50 for human GPR17 expressed in human 1321N1 cells; assay type: cell-based
[13] = Selectivity ratio of EC50 for mouse GPR17 expressed in HEK293 cells to EC50 for human GPR17 expressed in human 1321N1 cells; assay type: cell-based
[14] = target: T1, Uracil nucleotide/cysteinyl leukotriene receptor; assay: Displacement of [3H]PSB-12150 from human GPR17 expressed in CHO cell membranes after 60 mins by liquid scintillation counting
In short: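 Membranes from CHO cells stably expressing human GPR17 were incubated 60 min at 25°C with 25 nM [3H]PSB-12150 (17 Ci/mmol), 10 mM MgCl2 and increasing test compound concentrations. Bound radioligand was separated by GF/B filtration and counted by liquid scintillation. Nonspecific binding was defined with 100 µM unlabeled PSB-12150. Ki came from the Cheng-Prusoff equation with KD 1190 nM. Three independent experiments in duplicate.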

[15] = target: T1, Uracil nucleotide/cysteinyl leukotriene receptor; assay: Agonist activity at human GPR17 expressed in human 1321N1 cells assessed as induction of calcium mobilization at 30 uM after 1 hr by Oregon Green BAPTA-1/AM dye-based fluorescence assay relative to control; assay type: functional, cell-based
[16] = target: T1, Uracil nucleotide/cysteinyl leukotriene receptor; assay: Agonist activity at human GPR17 expressed in human 1321N1 cells assessed as induction of calcium mobilization at >=10 uM after 1 hr by Oregon Green BAPTA-1/AM dye-based fluorescence assay relative to control; assay type: functional, cell-based
[17] = target: T1, Uracil nucleotide/cysteinyl leukotriene receptor; assay: Agonist activity at human GPR17 expressed in human 1321N1 cells assessed as induction of calcium mobilization at >30 uM after 1 hr by Oregon Green BAPTA-1/AM dye-based fluorescence assay relative to control; assay type: functional, cell-based
Glutamate NMDA receptor = assay: Displacement of [3H]CCP from NMDA receptor glutamate binding site in rat cortical and hippocampal membranes
[18] = target: T1, Uracil nucleotide/cysteinyl leukotriene receptor; assay: Agonist activity at human GPR17 expressed in human 1321N1 cells assessed as induction of calcium mobilization at >10 uM after 1 hr by Oregon Green BAPTA-1/AM dye-based fluorescence assay relative to control; assay type: functional, cell-based

Compound: CCCCCCOc1cc(Cl)c2c(CCC(=O)O)c(C(=O)O)[nH]c2c1
EC50 [1]: 0.067 µM
Emax [2]: 95%
EC50 [3]: 2.3 µM
EC50 [4]: 3.03 µM
Emax [5]: 77%
Emax [6]: 59%
Activity [7]: inactive
EC50 (P2Y purinoceptor 2): ≥ 50 µM
Activity [8]: inactive
Activity [9]: inactive
Activity [10]: inactive
Activity [11]: inactive
Ratio EC50 (Homo sapiens): > 700
Ratio EC50 [12]: 34 to 48
Ratio EC50 [13]: 34 to 48
Ki [14]: 13.1 µM

Compound: CCCCCCOc1ccc2c(CCC(=O)O)c(C(=O)O)[nH]c2c1
EC50 [1]: 0.115 µM
Emax [2]: 62%
EC50 [3]: 5.31 µM
EC50 [4]: 5.51 µM
Emax [5]: 53%
Emax [6]: 28%
Activity [7]: inactive
Activity (P2Y purinoceptor 2): inactive
Activity [8]: inactive
Activity [9]: inactive
Activity [10]: inactive
Activity [11]: inactive
Ratio EC50 [12]: 34 to 48
Ratio EC50 [13]: 34 to 48
Ki [14]: 1.5 µM

Compound: O=C(O)CCc1c(C(=O)O)[nH]c2cccc(F)c12
EC50 [1]: ≥ 10 µM
Activity [16]: 44%

Compound: CCCCCCOc1cc(Cl)cc2[nH]c(C(=O)O)c(CCC(=O)O)c12
EC50 [1]: > 10 µM
Activity [18]: 40%

Continued, values first:

EC50 [1]: 30 µM
Activity [15]: 52%
Compound: O=C(O)CCc1c(C(=O)O)[nH]c2cccc(Cl)c12

EC50 [1]: > 30 µM
Activity [17]: 5%
IC50 (Glutamate NMDA receptor): > 1000 µM
Compound: O=C(O)CCc1c(C(=O)O)[nH]c2c(Cl)cccc12

EC50 [1]: > 30 µM
Activity [17]: 11%
IC50 (Glutamate NMDA receptor): 35 µM
Compound: O=C(O)CCc1c(C(=O)O)[nH]c2ccc(Cl)cc12
